Laboratory results published in publication PMC4593394 (ACS chemical biology, 2015).

Experiments:
[1] = target: wt p97 (Homo sapiens, UniProt P55072); experiment: p97 ATPase assay; type: biochemical
Procedure, shortened: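 Test compound in DMSO (0.0004–100 μM) preincubated 10 min at 21 °C, then 100 μM ATP added at 21 °C. IC50 fitted from % inhibition versus log concentration. Screen: 100 μM pure compounds, EDTA positive control.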

[2] = target: p97–C522A (Homo sapiens, UniProt P55072, C522A); experiment: ATPase assay, p97 C522A variant; type: biochemical
Procedure, shortened: (§1)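 His-tagged p97 variants were expressed from pET14b in E. coli BL21(DE3) and purified on Talon resin; C522A and C209A were also run on Superose 6. Enzyme (100 nM) was in 50 mM Tris pH 7.4, 150 mM KCl, 10 mM MgCl2, 1 mM DTT. Compound (0.0004–100 μM, 12 points, DMSO) was preincubated 10 min at 21 °C. 100 μM ATP was added at 21 °C. IC50 came from % inhibition versus log concentration.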

[3] = target: 20S proteasome (Homo sapiens, UniProt P20618+P28074); experiment: 20S proteasome chymotrypsin-like activity; type: biochemical; details: 1.2 nM 20S proteasome, Suc-LLVY-AMC
Procedure, shortened: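 Kit-supplied 20S proteasome (1.2 nM final) was preincubated with test compound (eight-point, 3-fold serial dilutions) in kit reaction buffer at 37 °C for 10 min. Then 50 μM Suc-LLVY-AMC was added, followed by 1 h at 37 °C. AMC fluorescence was read at ex 380/em 440 nm. IC50 was taken from a semi-log plot of relative fluorescence versus concentration.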

[4] = target: N-ethylmaleimide sensitive factor (NSF) (Cricetulus griseus, UniProt P18708); experiment: NSF ATPase assay; type: biochemical, Chinese hamster (Cricetulus griseus)
Procedure, shortened: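 Chinese hamster NSF was expressed in E. coli Rosetta 2(DE3), purified by Talon then Superdex 200, and used at 200 nM in 50 mM Tris pH 7.4, 150 mM KCl, 10 mM MgCl2, 1 mM DTT. Compound (0.0004–100 μM in DMSO) was preincubated 10 min at 21 °C, then 100 μM ATP was added. IC50 was fitted from % inhibition on a semi-log plot.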

[5] = target: p97–Cys0 (Homo sapiens, UniProt P55072, C105V/C174V/C184V/C209A/C415V/C522A/C535V/C572V/C691V/C695V/C69V/C77V); experiment: ATPase assay, cysteine-less p97 variant; type: biochemical
Procedure, shortened: as §1

[6] = target: wild-type p97 (wt-p97) (Homo sapiens, UniProt P55072); experiment: Analysis of covalent reactivity: p97 ATPase activity after dialysis; type: biochemical; details: 1 μM compound, 1 μM p97, 2 mM ATP
Procedure, shortened: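 His-tagged wild-type p97 (pET14b, E. coli BL21(DE3), Talon-purified; 1 μM) was incubated with 1 μM compound in Tris/KCl/MgCl2/DTT buffer pH 7.4 at 4 °C 12 h, 21 °C 6 h or 37 °C 2 h; 1% DMSO served as control. The mixture was dialysed against buffer exchanged three times at 2-h intervals.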

[7] = tested on: XBP1s in HEK293 cells; experiment: Unfolded protein response: XBP1 splicing, Western blot; type: cell-based; details: anti-XBP1 Western blot
Procedure, shortened: (§2)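 HEK293 cells were treated with compound in DMEM/10% FBS for 24 h and lysed in SDS sample buffer with sonication. Lysates were run on 4–20% gradient SDS-PAGE and transferred to nitrocellulose, blocked 1 h in 5% milk, then probed with 1:1000 anti-ubiquitin, anti-XBP1s (spliced […] band) or anti-LC3 I/II (LC3-II lowest band). Secondaries were used at 1:3000 with chemiluminescent detection; lamin A or GAPDH served as loading controls.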

[8] = target: ClpX (Escherichia coli, UniProt P0A6H1); experiment: ClpX ATPase assay; type: biochemical, bacterial
[9] = tested on: Ub^G76VGFP in HEK293 cells; experiment: Ub^G76VGFP reporter level, Western blot; type: cell-based; details: anti-GFP Western blot
[10] = target: GroEL (Escherichia coli, UniProt P0A6F5); experiment: biochemical; parameters: species or system E. coli
[11] = tested on: actin (phalloidin), vimentin, and annexin II; experiment: Immunofluorescence of structural proteins; type: cell-based; details: HEK293 cells, 4 h, concentrations used in the cellular studies
[12] = tested on: total ubiquitylated proteins in HEK293 cells; experiment: Total ubiquitylation, Western blot; type: cell-based; details: anti-ubiquitin antibody
Procedure, shortened: as §2

[13] = target: p97–C209A (Homo sapiens, UniProt P55072, C209A); experiment: ATPase assay, p97 C209A variant; type: biochemical
Procedure, shortened: as §1

[14] = in vitro; details: human
[15] = in vitro; details: human; remark: listed apart in the source
[16] = in vitro; details: human; remark: listed apart in the source
[17] = in vitro; details: human; remark: listed apart in the source
[18] = in vitro; details: human; remark: listed apart in the source
[19] = in vitro; details: human; remark: listed apart in the source

Chain of wt p97 (P55072 whole entry): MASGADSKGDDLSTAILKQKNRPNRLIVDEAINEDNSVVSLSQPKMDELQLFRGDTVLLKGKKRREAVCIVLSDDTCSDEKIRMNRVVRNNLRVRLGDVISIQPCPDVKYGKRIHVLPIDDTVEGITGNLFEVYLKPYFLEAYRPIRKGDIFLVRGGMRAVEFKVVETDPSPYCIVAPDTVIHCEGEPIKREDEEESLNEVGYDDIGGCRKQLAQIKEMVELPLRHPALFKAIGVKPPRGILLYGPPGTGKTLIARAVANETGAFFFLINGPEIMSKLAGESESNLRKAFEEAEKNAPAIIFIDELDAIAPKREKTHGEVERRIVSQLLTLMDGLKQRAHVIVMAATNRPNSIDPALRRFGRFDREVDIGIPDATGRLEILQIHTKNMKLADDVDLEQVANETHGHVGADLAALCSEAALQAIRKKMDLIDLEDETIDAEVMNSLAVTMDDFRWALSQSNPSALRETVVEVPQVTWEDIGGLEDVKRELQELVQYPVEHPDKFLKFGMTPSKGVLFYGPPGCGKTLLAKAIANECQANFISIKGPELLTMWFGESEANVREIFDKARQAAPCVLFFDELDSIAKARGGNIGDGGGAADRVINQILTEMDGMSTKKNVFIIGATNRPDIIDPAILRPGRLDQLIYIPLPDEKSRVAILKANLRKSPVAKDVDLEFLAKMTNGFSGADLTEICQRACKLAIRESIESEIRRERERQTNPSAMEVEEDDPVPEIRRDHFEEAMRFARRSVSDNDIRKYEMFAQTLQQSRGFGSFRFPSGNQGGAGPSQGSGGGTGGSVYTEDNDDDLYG
Chain of N-ethylmaleimide sensitive factor (NSF) (P18708 whole entry): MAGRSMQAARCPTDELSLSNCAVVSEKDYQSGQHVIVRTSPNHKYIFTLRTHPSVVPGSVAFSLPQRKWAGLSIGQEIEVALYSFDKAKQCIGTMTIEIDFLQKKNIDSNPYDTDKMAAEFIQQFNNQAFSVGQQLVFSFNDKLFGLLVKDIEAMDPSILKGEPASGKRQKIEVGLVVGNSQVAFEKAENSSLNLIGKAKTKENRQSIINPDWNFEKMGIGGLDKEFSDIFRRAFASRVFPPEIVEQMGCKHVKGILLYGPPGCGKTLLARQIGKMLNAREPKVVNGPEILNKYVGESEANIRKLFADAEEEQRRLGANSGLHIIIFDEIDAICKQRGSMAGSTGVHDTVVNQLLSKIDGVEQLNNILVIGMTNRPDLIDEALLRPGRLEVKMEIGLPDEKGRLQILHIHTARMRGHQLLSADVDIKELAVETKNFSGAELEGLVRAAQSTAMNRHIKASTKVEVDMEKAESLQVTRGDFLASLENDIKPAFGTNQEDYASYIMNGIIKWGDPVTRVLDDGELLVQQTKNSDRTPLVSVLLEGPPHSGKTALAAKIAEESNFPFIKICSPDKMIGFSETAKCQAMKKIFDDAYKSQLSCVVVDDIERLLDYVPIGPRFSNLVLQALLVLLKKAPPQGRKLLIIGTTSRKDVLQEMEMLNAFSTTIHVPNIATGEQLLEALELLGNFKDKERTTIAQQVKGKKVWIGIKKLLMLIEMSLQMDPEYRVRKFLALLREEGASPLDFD
Chain of p97–Cys0 (P55072 whole entry C69V/C77V/C105V/C174V/C184V/C209A/C415V/C522A/C535V/C572V/C691V/C695V): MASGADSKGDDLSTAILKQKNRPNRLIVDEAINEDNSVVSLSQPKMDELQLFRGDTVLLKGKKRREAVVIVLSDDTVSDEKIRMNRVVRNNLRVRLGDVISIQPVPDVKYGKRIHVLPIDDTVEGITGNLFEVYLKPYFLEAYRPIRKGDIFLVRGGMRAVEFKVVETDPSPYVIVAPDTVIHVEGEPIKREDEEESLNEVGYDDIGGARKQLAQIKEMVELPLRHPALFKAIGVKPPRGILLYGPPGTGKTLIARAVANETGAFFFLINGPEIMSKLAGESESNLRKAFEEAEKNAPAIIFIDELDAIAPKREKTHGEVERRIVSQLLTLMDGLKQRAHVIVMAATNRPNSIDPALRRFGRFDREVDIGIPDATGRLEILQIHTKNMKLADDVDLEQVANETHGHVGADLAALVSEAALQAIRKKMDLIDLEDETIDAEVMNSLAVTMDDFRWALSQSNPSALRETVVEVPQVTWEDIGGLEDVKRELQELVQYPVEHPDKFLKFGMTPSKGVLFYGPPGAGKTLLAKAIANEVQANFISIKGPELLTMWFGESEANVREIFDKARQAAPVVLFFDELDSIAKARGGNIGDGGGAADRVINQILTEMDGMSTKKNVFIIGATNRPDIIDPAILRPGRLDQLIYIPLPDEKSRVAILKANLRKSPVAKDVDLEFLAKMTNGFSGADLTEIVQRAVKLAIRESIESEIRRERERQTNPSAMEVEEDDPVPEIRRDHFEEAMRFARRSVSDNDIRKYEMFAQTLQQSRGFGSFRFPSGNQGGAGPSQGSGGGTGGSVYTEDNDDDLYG
Chain of ClpX (P0A6H1 whole entry): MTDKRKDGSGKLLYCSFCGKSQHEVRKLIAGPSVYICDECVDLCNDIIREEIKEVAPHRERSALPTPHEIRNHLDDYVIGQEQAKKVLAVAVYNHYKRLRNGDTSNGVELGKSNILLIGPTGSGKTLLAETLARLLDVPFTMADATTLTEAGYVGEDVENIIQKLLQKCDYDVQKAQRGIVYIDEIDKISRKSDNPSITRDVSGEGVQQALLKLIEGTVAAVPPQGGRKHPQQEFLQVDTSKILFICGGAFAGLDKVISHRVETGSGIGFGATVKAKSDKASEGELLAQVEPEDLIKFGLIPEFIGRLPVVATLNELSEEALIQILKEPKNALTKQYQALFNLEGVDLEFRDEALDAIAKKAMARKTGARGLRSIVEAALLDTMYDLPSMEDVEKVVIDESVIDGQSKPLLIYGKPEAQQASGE
Chain of p97–C522A (P55072 whole entry C522A): as the sequence (P55072 whole entry) above, with C522A counted along it
Chain of p97–C209A (P55072 whole entry C209A): as the sequence (P55072 whole entry) above, with C209A counted along it
Chain of GroEL (P0A6F5 2-548): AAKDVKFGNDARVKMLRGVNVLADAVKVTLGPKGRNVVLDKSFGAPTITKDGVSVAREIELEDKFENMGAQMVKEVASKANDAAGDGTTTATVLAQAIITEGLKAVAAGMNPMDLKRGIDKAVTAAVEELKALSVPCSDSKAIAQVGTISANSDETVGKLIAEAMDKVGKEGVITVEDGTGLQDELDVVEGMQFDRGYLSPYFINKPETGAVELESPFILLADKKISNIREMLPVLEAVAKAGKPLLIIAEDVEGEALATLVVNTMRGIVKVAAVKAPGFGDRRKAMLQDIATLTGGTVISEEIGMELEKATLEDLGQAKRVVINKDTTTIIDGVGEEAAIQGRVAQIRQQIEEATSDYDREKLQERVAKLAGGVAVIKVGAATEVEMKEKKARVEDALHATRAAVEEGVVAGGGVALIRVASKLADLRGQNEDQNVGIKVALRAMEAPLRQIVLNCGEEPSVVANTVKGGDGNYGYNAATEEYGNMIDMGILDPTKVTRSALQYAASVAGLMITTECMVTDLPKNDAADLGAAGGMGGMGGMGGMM
Chain of wild-type p97 (wt-p97) (P55072 whole entry): as the sequence (P55072 whole entry) above

CC1=C(CO)C(=O)O[C@@H]([C@@H](C)[C@H]2CC[C@H]3[C@@H]4C[C@H]5O[C@]56[C@@H](O)C=CC(=O)[C@]6(C)[C@H]4CC[C@]23C)C1 [Compound 1, withaferin A]
IC50 [1]: 44 ± 0.21 µM
inhibition of p97 in initial screen ([1]; 100 μM for pure compounds, 384-well plate): moderate inhibition
effect of ATP concentration on the IC50 value ([1]; varied ATP concentration): distinct shift in the IC50 value
IC50 [2]: > 200 µM
inhibition of the 20S proteasome [3]: inhibit
IC50 [4]: > 200 µM
IC50 [5]: > 200 µM
inhibition of p97 ATPase remaining after extensive dialysis [6]: slight inhibition remained
increase in XBP1s [7]: did show an increase
IC50 [8]: > 200 µM
level of Ub^G76VGFP reporter [9]: dose-dependent, higher levels of reporter
IC50 [10]: > 200 µM
effects on structural proteins [11]: did not see effects
total ubiquitylation [12]: increased
IC50 [13]: 24.9 ± 1.91 µM

CC1=C(CO)C(=O)O[C@@H]([C@@H](C)[C@H]2CC[C@H]3[C@@H]4C[C@H]5O[C@]56[C@@H](O)[C@@H](O)CC(=O)[C@]6(C)[C@H]4CC[C@]23C)C1 [Compound 14, viscosalactone B]
IC50 [1]: > 200 µM
IC50 [2]: > 200 µM
IC50 [4]: > 200 µM
IC50 [5]: > 200 µM
IC50 at 48 h [14]: > 100 µM
IC50 at 48 h [15]: > 100 µM
IC50 at 48 h [16]: > 100 µM
IC50 [8]: > 200 µM
IC50 [10]: > 200 µM
IC50 at 48 h [17]: > 100 µM
IC50 at 48 h [18]: > 100 µM
IC50 [13]: > 200 µM
IC50 at 48 h [19]: > 100 µM
